Results: ChEMBL document CHEMBL1131316, “Potent antagonists of somatostatin: synthesis and biology” (J Med Chem, 1998)
pIC50, pKi: −log10 of the molar value. Positions of bridges follow the written chain, without caps; N, C: chain ends. Non-standard residues stand in square brackets, D forms with d. Residues, ends and D or L forms follow the SMILES beside them. Phe(4-NO2) = N[C@@H](Cc1ccc([N+](=O)[O-])cc1)C(=O)O; dDip = N[C@@H](C(=O)O)C(c1ccccc1)c1ccccc1; Dip = N[C@H](C(=O)O)C(c1ccccc1)c1ccccc1; 2Nal = N[C@@H](Cc1ccc2ccccc2c1)C(=O)O; d2Nal = N[C@H](Cc1ccc2ccccc2c1)C(=O)O; 3Pal = N[C@@H](Cc1cccnc1)C(=O)O

Key:
[1] = target: Somatostatin receptor type 1 (Homo sapiens, UniProt P30872); test: Binding affinity towards cloned human somatostatin 1 (hsst) receptor
Sequence of Somatostatin receptor type 1 (P30872 whole entry): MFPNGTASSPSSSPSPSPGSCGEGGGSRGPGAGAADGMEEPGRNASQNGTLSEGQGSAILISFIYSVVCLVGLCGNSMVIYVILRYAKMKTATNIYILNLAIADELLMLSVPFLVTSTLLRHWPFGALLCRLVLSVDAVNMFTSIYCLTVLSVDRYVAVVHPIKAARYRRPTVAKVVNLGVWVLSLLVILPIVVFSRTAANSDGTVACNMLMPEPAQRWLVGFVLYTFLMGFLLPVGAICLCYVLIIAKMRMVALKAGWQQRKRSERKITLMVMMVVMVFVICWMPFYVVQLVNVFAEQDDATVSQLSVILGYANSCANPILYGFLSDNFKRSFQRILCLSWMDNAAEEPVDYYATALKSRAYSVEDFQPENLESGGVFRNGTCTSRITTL
Summary of the method: (§1)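 Membranes from CHO-K1 cells stably transfected with the human receptor subtype (calcium phosphate transfection, G418 selection), homogenised and washed in Tris-HCl. Separated by filtration on PEI-soaked GF/C filters; nonspecific binding with 1.0 µM SRIF.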

[2] = target: Somatostatin receptor type 3 (Homo sapiens, UniProt P32745); test: Binding affinity towards cloned human somatostatin 3 (hsst) receptor; summary of the method: as §1
Sequence of Somatostatin receptor type 3 (P32745 whole entry): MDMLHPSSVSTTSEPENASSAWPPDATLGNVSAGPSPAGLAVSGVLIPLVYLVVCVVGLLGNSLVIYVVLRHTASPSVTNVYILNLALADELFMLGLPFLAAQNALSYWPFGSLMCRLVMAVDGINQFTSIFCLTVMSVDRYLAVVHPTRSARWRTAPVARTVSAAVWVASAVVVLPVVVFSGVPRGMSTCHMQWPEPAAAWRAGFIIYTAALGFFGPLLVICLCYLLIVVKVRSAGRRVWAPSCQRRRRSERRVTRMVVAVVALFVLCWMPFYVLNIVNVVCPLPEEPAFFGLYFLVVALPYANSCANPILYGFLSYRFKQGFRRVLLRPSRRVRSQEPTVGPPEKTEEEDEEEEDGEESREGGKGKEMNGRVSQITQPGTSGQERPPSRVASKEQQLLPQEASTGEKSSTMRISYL

[3] = target: Somatostatin receptor type 5 (Homo sapiens, UniProt P35346); test: Binding affinity towards cloned human somatostatin 5 (hsst) receptor; summary of the method: as §1
Sequence of Somatostatin receptor type 5 (P35346 whole entry): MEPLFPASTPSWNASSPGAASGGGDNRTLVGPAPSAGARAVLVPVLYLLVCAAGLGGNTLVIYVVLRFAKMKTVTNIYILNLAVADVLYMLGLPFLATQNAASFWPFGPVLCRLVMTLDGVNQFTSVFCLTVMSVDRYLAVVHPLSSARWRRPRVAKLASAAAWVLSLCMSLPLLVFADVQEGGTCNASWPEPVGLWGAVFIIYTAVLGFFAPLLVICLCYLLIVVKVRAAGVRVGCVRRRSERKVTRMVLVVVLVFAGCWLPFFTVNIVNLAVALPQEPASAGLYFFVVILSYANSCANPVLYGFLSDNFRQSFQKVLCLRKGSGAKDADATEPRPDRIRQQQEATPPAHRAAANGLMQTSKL

[4] = target: Somatostatin receptor type 4 (Homo sapiens, UniProt P31391); test: Binding affinity towards cloned human somatostatin 4 (hsst) receptor
Sequence of Somatostatin receptor type 4 (P31391 whole entry): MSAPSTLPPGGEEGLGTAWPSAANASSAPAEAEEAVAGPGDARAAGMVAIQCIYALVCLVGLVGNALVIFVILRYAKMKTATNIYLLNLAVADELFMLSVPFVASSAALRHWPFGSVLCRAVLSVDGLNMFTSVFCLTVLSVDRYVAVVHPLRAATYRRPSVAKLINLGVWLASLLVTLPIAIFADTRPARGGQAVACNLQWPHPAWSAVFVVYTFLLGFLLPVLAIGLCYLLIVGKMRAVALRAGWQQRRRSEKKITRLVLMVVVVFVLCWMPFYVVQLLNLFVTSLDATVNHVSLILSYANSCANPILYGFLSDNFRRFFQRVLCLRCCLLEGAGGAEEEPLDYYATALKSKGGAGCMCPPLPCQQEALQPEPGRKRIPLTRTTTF

[5] = target: Somatostatin receptor type 2 (Homo sapiens, UniProt P30874); test: Binding affinity towards cloned human somatostatin 2 (hsst) receptor; summary of the method: as §1
Sequence of Somatostatin receptor type 2 (P30874 whole entry): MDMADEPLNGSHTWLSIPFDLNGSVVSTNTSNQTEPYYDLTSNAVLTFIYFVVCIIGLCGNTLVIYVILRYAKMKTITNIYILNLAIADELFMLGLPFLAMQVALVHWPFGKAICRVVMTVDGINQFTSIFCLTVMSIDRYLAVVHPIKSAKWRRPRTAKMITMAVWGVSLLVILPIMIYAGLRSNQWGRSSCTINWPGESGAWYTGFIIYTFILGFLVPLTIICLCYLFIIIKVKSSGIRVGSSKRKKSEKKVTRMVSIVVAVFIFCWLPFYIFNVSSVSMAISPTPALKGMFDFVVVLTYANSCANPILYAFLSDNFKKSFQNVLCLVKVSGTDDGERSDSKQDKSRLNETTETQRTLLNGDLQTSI

[6] = target: Somatostatin receptor; test: Compound was tested for in vitro SRIF inhibition of GH release in rats; type: functional
Summary of the method: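 Adult male rat anterior pituitary cells, dispersed with trypsin/DNase, cultured 4-5 days. Then 3 h at 37 °C in medium 199 with 1% BSA, GHRH(1-29)NH2 1 nM and SRIF 1 nM, with analogue at six doses (up to 10 µM, some to 100 µM), triplicate wells. GH in medium measured by double-antibody RIA. Antagonist IC50 taken from n separate dose-response curves.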

SMILES | pIC50 [1] | pIC50 [2] | pKi [3] | pIC50 [4] | pKi [5] | IC50 [6] [µM]
CC(C)[C@@H]1NC(=O)[C@H](CCCCN)NC(=O)[C@@H](Cc2c[nH]c3ccccc23)NC(=O)[C@H](Cc2c[nH]cn2)NC(=O)[C@H](NC(=O)[C@@H](N)Cc2ccc3ccccc3c2)CSSC[C@@H](C(=O)N[C@@H](C(N)=O)C(c2ccccc2)c2ccccc2)NC1=O (H-[2Nal][dC]H[dW]KVC[dDip]-NH2; disulfide 2-7) | 5.96 | 5.92 | 6.00 | 6.00 | – | –
CC(C)[C@@H]1NC(=O)[C@H](CCCCN)NC(=O)[C@@H](Cc2c[nH]c3ccccc23)NC(=O)[C@H](Cc2ccc(O)cc2)NC(=O)[C@H](NC(=O)[C@@H](N)Cc2ccc(O)cc2)CSSC[C@@H](C(=O)N[C@H](Cc2ccc3ccccc3c2)C(N)=O)NC1=O | – | – | – | – | – | 0.0648
CC(C)[C@@H]1NC(=O)[C@H](CCCCN)NC(=O)[C@@H](Cc2c[nH]c3ccccc23)NC(=O)[C@H](Cc2ccc(O)cc2)NC(=O)[C@@H](NC(=O)[C@@H](N)Cc2ccc3ccccc3c2)CSSC[C@H](C(=O)N[C@@H](Cc2ccc3ccccc3c2)C(N)=O)NC1=O | – | – | – | – | – | 0.0353
CC(C)[C@@H]1NC(=O)[C@H](CCCCN)NC(=O)[C@@H](Cc2c[nH]c3ccccc23)NC(=O)[C@H](Cc2ccc(O)cc2)NC(=O)[C@H](NC(=O)[C@@H](N)Cc2ccc3ccccc3c2)CSSC[C@@H](C(=O)N[C@H](C(N)=O)[C@@H](C)O)NC1=O | 5.66 | 6.13 | – | – | 6.93 | –
CC(C)[C@@H]1NC(=O)[C@H](CCCCN)NC(=O)[C@@H](Cc2c[nH]c3ccccc23)NC(=O)[C@H](Cc2ccc(O)cc2)NC(=O)[C@H](NC(=O)[C@@H](N)Cc2ccc3ccccc3c2)CSSC[C@@H](C(=O)N[C@@H](Cc2ccc(O)cc2)C(N)=O)NC1=O (H-[2Nal][dC]Y[dW]KVCY-NH2; disulfide 2-7) | – | – | – | – | – | 0.05
CC(C)[C@@H]1NC(=O)[C@H](CCCCN)NC(=O)[C@@H](Cc2c[nH]c3ccccc23)NC(=O)[C@H](Cc2ccc(O)cc2)NC(=O)[C@H](NC(=O)[C@@H](N)Cc2ccc([N+](=O)[O-])cc2)CSSC[C@@H](C(=O)N[C@@H](Cc2ccc(O)cc2)C(N)=O)NC1=O (H-[Phe(4-NO2)][dC]Y[dW]KVCY-NH2; disulfide 2-7) | 5.49 | 6.75 | 7.00 | 6.20 | 7.63 | –
CC(C)[C@@H]1NC(=O)[C@H](CCCCN)NC(=O)[C@@H](Cc2c[nH]c3ccccc23)NC(=O)[C@H](Cc2ccc(O)cc2)NC(=O)[C@H](NC(=O)[C@@H](N)Cc2ccc3ccccc3c2)CSSC[C@@H](C(=O)N[C@@H](Cc2ccc3ccccc3c2)C(N)=O)NC1=O | 5.70 | 6.79 | 6.52 | 6.00 | 7.42 | –
CC(C)[C@@H]1NC(=O)[C@H](CCCCN)NC(=O)[C@@H](Cc2c[nH]c3ccccc23)NC(=O)[C@H](Cc2ccc(O)cc2)NC(=O)[C@@H](NC(=O)[C@H](N)Cc2ccc3ccccc3c2)CSSC[C@H](C(=O)N[C@H](C(N)=O)[C@@H](C)O)NC1=O | 5.31 | 6.00 | – | – | 6.46 | –
CC(C)[C@H](NC(=O)[C@H](CCCCN)NC(=O)[C@@H](Cc1c[nH]c2ccccc12)NC(=O)[C@H](Cc1ccc(O)cc1)NC(=O)[C@@H](Cc1ccc(Cl)cc1)NC(=O)[C@@H](N)Cc1ccc2ccccc2c1)C(=O)N[C@@H](Cc1ccccc1)C(=O)N[C@@H](Cc1ccc2ccccc2c1)C(N)=O | 6.00 | 5.79 | 5.71 | 6.00 | 6.00 | –
CC(C)NC(=O)[C@@H]1CSSC[C@@H](NC(=O)[C@@H](N)Cc2ccc3ccccc3c2)C(=O)N[C@@H](Cc2ccc(O)cc2)C(=O)N[C@H](Cc2c[nH]c3ccccc23)C(=O)N[C@@H](CCCCN)C(=O)N[C@@H](C(C)C)C(=O)N1 | 6.00 | 5.91 | – | 6.00 | 6.36 | –
CC(C)[C@@H]1NC(=O)[C@H](CCCCN)NC(=O)[C@@H](Cc2c[nH]c3ccccc23)NC(=O)[C@H](Cc2ccc(O)cc2)NC(=O)[C@H](NC(=O)[C@H](N)Cc2ccc3ccccc3c2)CSSC[C@@H](C(=O)N[C@H](Cc2ccc3ccccc3c2)C(N)=O)NC1=O | 5.78 | 5.97 | 6.45 | 6.00 | 7.08 | –
C[C@@H](O)[C@H](NC(=O)[C@H](Cc1ccccc1)NC(=O)[C@@H](NC(=O)[C@H](CCCCN)NC(=O)[C@@H](Cc1c[nH]c2ccccc12)NC(=O)[C@H](Cc1ccc(O)cc1)NC(=O)[C@@H](Cc1ccccc1)NC(=O)[C@@H](N)Cc1ccccc1)[C@@H](C)O)C(N)=O | 6.00 | 6.67 | 5.93 | 6.00 | 6.35 | –
CC(C)[C@@H]1NC(=O)[C@H](CCCCN)NC(=O)[C@@H](Cc2c[nH]c3ccccc23)NC(=O)[C@H](Cc2ccc(O)cc2)NC(=O)[C@H](NC(=O)[C@H](N)Cc2ccc3ccccc3c2)CSSC[C@@H](C(=O)N[C@H](C(N)=O)[C@@H](C)O)NC1=O | 5.80 | – | – | – | 6.51 | –
CC(C)[C@@H]1NC(=O)[C@H](CCCCN)NC(=O)[C@@H](Cc2c[nH]c3ccccc23)NC(=O)[C@H](Cc2ccc(O)cc2)NC(=O)[C@H](NC(=O)[C@H](N)Cc2ccccc2)C(C)(C)SSC[C@@H](C(=O)N[C@H](C(N)=O)[C@@H](C)O)NC1=O | 6.00 | 6.09 | – | 6.00 | 5.59 | –
C[C@@H](O)[C@H](NC(=O)[C@@H]1CSSC[C@@H](NC(=O)[C@H](N)Cc2ccccc2)C(=O)N[C@@H](Cc2cccnc2)C(=O)N[C@H](Cc2c[nH]c3ccccc23)C(=O)N[C@@H](CCCCN)C(=O)N[C@@H]([C@@H](C)O)C(=O)N1)C(N)=O | 6.00 | 5.87 | 6.00 | 6.00 | 6.25 | –
CC[C@@H]1NC(=O)[C@H](CCCCN)NC(=O)[C@@H](Cc2c[nH]c3ccccc23)NC(=O)[C@H](Cc2ccc(O)cc2)NC(=O)[C@H](NC(=O)[C@H](N)Cc2ccccc2)CSSC[C@@H](C(=O)N[C@H](C(N)=O)[C@@H](C)O)NC1=O | 6.00 | 6.85 | – | 6.00 | 6.74 | –
CC(C)[C@H](NC(=O)[C@H](CCCCN)NC(=O)[C@@H](Cc1c[nH]c2ccccc12)NC(=O)[C@H](Cc1ccc(O)cc1)NC(=O)[C@@H](Cc1ccc(Cl)cc1)NC(=O)[C@H](N)Cc1ccc2ccccc2c1)C(=O)N[C@@H](Cc1ccccc1)C(=O)N[C@@H](Cc1ccc2ccccc2c1)C(N)=O | 6.00 | 6.21 | 6.75 | 6.00 | 6.28 | –

More lines, now with the values ahead:

pIC50 [1] | pIC50 [2] | pKi [3] | pIC50 [4] | pKi [5] | IC50 [6] [µM] | SMILES
6.00 | 6.00 | 6.00 | 6.00 | 6.00 | – | CC(=O)N[C@@H]1CSSC[C@@H](C(=O)N[C@H](C(N)=O)[C@@H](C)O)NC(=O)[C@H](C(C)C)NC(=O)[C@H](CCCCN)NC(=O)[C@@H](Cc2c[nH]c3ccccc23)NC(=O)[C@H](Cc2ccc(O)cc2)NC1=O
6.14 | 8.25 | 7.55 | – | 7.46 | – | C[C@@H](O)[C@@H]1NC(=O)[C@H](CCCCN)NC(=O)[C@@H](Cc2c[nH]c3ccccc23)NC(=O)[C@H](Cc2ccccc2)NC(=O)[C@H](Cc2ccccc2)NC(=O)[C@H](N)CSSC[C@H](C(N)=O)NC(=O)[C@H](Cc2ccccc2)NC1=O
6.00 | 6.39 | 6.00 | – | – | – | CC(C)[C@@H]1NC(=O)[C@H](CCCCN)NC(=O)[C@@H](Cc2c[nH]c3ccccc23)NC(=O)[C@H](Cc2ccc(O)cc2)NC(=O)[C@@H](C)N(C)C(=O)[C@H](Cc2ccccc2)NC1=O
6.00 | 6.19 | 5.56 | 6.00 | 6.10 | – | CC(C)[C@H](NC(=O)[C@H](CCCCN)NC(=O)[C@@H](Cc1c[nH]c2ccccc12)NC(=O)[C@H](Cc1ccc(O)cc1)NC(=O)[C@@H](Cc1ccc(Cl)cc1)NC(=O)[C@@H](N)Cc1ccccc1)C(=O)N[C@@H](Cc1ccccc1)C(=O)N[C@H](C(N)=O)[C@@H](C)O
6.00 | 6.04 | 6.00 | 6.00 | 6.45 | – | CC(C)[C@@H]1NC(=O)[C@H](CCCCN)NC(=O)[C@@H](Cc2c[nH]c3ccccc23)NC(=O)[C@H](Cc2cccnc2)NC(=O)[C@H](NC(=O)[C@@H](N)Cc2ccc3ccccc3c2)CSSC[C@@H](C(=O)N[C@H](C(N)=O)C(c2ccccc2)c2ccccc2)NC1=O (H-[2Nal][dC][3Pal][dW]KVC[Dip]-NH2; disulfide 2-7)
6.00 | 6.00 | – | 6.00 | 6.86 | – | CC(C)[C@@H]1NC(=O)[C@H](CCCCN)NC(=O)[C@@H](Cc2c[nH]c3ccccc23)NC(=O)[C@H](Cc2ccc(O)cc2)NC(=O)[C@@H](NC(=O)[C@H](N)Cc2ccc3ccccc3c2)CSSC[C@H](C(=O)N[C@@H](Cc2ccc3ccccc3c2)C(N)=O)NC1=O (stereo in doubt; 27)
6.61 | 6.63 | 6.28 | 6.12 | 7.45 | – | CC(C)[C@@H]1NC(=O)[C@H](CCCCN)NC(=O)[C@@H](Cc2c[nH]c3ccccc23)NC(=O)[C@H](Cc2cccnc2)NC(=O)[C@H](NC(=O)[C@@H](N)Cc2ccc([N+](=O)[O-])cc2)CSSC[C@@H](C(=O)N[C@@H](Cc2ccc(O)cc2)C(N)=O)NC1=O (H-[Phe(4-NO2)][dC][3Pal][dW]KVCY-NH2; disulfide 2-7)
6.23 | 6.19 | 6.66 | 6.00 | 7.11 | – | CC(C)[C@@H]1NC(=O)[C@H](CCCCN)NC(=O)[C@@H](Cc2c[nH]c3ccccc23)NC(=O)[C@H](Cc2ccc(O)cc2)NC(=O)[C@H](NC(=O)[C@@H](N)Cc2c[nH]c3ccccc23)CSSC[C@@H](C(=O)N[C@H](Cc2ccc3ccccc3c2)C(N)=O)NC1=O (H-W[dC]Y[dW]KVC[d2Nal]-NH2; disulfide 2-7)
